ChEMBL document CHEMBL4177769, “Highly Selective and Potent Ectonucleotide Pyrophosphatase-1 (NPP1) Inhibitors Based on Uridine 5'-Pα,α-Dithiophosphate Analogues” (J Med Chem, 2018)

Assays:
[1] = Drug level treated with UTP 5'-O-Palpha,alpha-dithiophosphate at 2 mM at pH 1.7 at room temperature after 23 days by 31P NMR method; format: physicochemical; conditions: pH 1.7, 552 h, 2000 µM
[2] = molecular target: T1, Ectonucleoside triphosphate diphosphohydrolase 3 (Homo sapiens) (UniProt O75355); assay: Activation of human NTPDase3 using ATP as substrate preincubated for 3 mins followed by substrate addition measured after 10 mins by malachite green reagent-based assay relative to control
T1 sequence (whole entry): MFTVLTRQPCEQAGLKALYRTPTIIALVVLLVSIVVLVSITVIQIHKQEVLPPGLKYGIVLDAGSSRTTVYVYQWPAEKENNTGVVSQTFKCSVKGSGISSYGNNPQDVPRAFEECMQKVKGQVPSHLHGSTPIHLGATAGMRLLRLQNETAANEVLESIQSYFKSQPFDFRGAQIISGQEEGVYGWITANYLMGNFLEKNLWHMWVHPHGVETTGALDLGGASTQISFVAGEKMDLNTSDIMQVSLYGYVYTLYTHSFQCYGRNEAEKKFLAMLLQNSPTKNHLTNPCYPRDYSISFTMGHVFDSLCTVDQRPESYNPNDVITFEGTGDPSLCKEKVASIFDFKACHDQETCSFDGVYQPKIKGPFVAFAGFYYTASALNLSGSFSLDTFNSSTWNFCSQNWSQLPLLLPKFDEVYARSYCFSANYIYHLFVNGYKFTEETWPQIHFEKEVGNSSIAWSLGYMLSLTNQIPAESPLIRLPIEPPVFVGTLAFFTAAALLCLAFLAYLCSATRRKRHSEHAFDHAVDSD
Method in brief: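 Compound at 100 μM, 3 min preincubation, 100 μM ATP, 10 min. Stopped with malachite green; Pi read at 630 nm. Blank with enzyme added after stop subtracted. Activity with ATP alone taken as 100%.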

O=c1ccn([C@@H]2O[C@H](COP(=S)(S)OP(=O)(O)O)[C@@H](O)[C@H]2O)c(=O)[nH]1 (some centres not stated)
Drug metabolism [1]: Metabolite_Detected

O=c1ccn([C@@H]2O[C@H](COP(=S)(S)OP(=O)(O)OP(=O)(O)O)[C@@H](O)[C@H]2O)c(=O)[nH]1 (some centres not stated)
Activity [2]: 7 to 27%
